Laboratory results: ChEMBL document CHEMBL5678814, “Novel Mps1 Kinase Inhibitors with Potent Antitumor Activity” (Mol Cancer Ther, 2016)

Legend:
[1] = test system: HT-1376; experiment: Antiproliferative activity against human HT-1376 cells assessed as cell growth inhibition incubated for 96 hrs by MTS assay; assay type: functional, cell-based; conditions: HT-1376, 96 h
[2] = Antiproliferative activity against human JMSU-1 cells assessed as cell growth inhibition incubated for 96 hrs by MTS assay; assay type: functional, cell-based; conditions: JMSU-1, 96 h
[3] = test system: KU-19-19; experiment: Antiproliferative activity against human KU-19-19 cells assessed as cell growth inhibition incubated for 96 hrs by MTS assay; assay type: functional, cell-based; conditions: KU-19-19, 96 h
[4] = test system: HCC70; experiment: Antiproliferative activity against human HCC70 cells assessed as cell growth inhibition incubated for 96 hrs by MTS assay; assay type: functional, cell-based; conditions: HCC70, 96 h
[5] = test system: NCI-H647; experiment: Antiproliferative activity against human NCI-H647 cells assessed as cell growth inhibition incubated for 96 hrs by MTS assay; assay type: functional, cell-based; conditions: NCI-H647, 96 h
[6] = Antiproliferative activity against human HBL1 cells assessed as cell growth inhibition incubated for 96 hrs by MTS assay; assay type: functional, cell-based; conditions: HBL1, 96 h
[7] = test system: Granta-519; experiment: Antiproliferative activity against human Granta-519 cells assessed as cell growth inhibition incubated for 96 hrs by MTS assay; assay type: functional, cell-based; conditions: Granta-519, 96 h
[8] = test system: LAPC4; experiment: Antiproliferative activity against human LAPC4 cells assessed as cell growth inhibition incubated for 96 hrs by MTS assay; assay type: functional, cell-based; conditions: LAPC4, 96 h
[9] = test system: SJRH30; experiment: Antiproliferative activity against human Rh30 cells assessed as cell growth inhibition incubated for 96 hrs by MTS assay; assay type: functional, cell-based; conditions: SJRH30, 96 h
[10] = test system: Rh41; experiment: Antiproliferative activity against human Rh41 cells assessed as cell growth inhibition incubated for 96 hrs by MTS assay; assay type: functional, cell-based; conditions: Rh41, 96 h
[11] = test system: SNU-16; experiment: Antiproliferative activity against human SNU-16 cells assessed as cell growth inhibition incubated for 96 hrs by MTS assay; assay type: functional, cell-based; conditions: SNU-16, 96 h
[12] = Clearance in male CD1 mouse blood at 0.5 mg/kg, iv measured after 24 hrs by LC/-MS/MS analysis; assay type: ADME, organism-based
How it was run: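 Male CD1 mice received a single iv bolus of 0.5 mg/kg in 1% DMSO/99% plasma. Plasma was sampled at 2, 5, 15, 30 and 45 min and at 1, 2, 4, 6, 8 and 24 h, precipitated with ice-cold acetonitrile (1:5), and supernatants were run by LC/MS-MS. Parameters were estimated from plasma concentration data, with AUC by the log-linear trapezoidal rule.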

[13] = Tmax in male Wistar rat plasma at 0.5 mg/kg, po measured after 24 hrs by LC/-MS/MS analysis; assay type: ADME, organism-based
How it was run: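 Male Wistar rats given 0.5 mg/kg orally. Plasma collected from 8 min to 24 h, precipitated with ice-cold acetonitrile (1:5), and analysed by LC/MS-MS. Cmax and Tmax read directly from concentration–time profiles.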

[14] = Oral bioavailability in male Wistar rat plasma at 0.5 mg/kg measured after 24 hrs by LC/-MS/MS analysis; assay type: ADME, organism-based
[15] = In vivo inhibition of Mps1 in NMRI mouse assessed as MTD at => 1 mg/kg,po administered twice daily for 2 days and measured after 3 days relative to control; assay type: functional; conditions: time 2 day
[16] = Cmax in female NMRI mouse plasma at 1 mg/kg, po measured after 24 hrs by LC/-MS/MS analysis
[17] = Oral bioavailability in female NMRI mouse plasma at 1 mg/kg measured after 24 hrs by LC/-MS/MS analysis
[18] = test system: FaDu; experiment: Antiproliferative activity against human FaDu cells assessed as cell growth inhibition incubated for 96 hrs by crystal violet staining
[19] = test system: OPM-2; experiment: Antiproliferative activity against human OPM-2 cells assessed as cell growth inhibition incubated for 96 hrs by crystal violet staining; conditions: OPM-2, 96 h
[20] = test system: Caco-2; experiment: Antiproliferative activity against human Caco-2 cells assessed as cell growth inhibition incubated for 96 hrs by crystal violet staining; conditions: Caco-2, 96 h
[21] = test system: HCT-15; experiment: Antiproliferative activity against human HCT-15 cells assessed as cell growth inhibition incubated for 96 hrs by crystal violet staining; conditions: HCT-15, 96 h
[22] = test system: CAL-33; experiment: Antiproliferative activity against human CAL-33 cells assessed as cell growth inhibition incubated for 96 hrs by crystal violet staining; conditions: CAL-33, 96 h
[23] = test system: SK-BR-3; experiment: Antiproliferative activity against human SK-BR-3 cells assessed as cell growth inhibition incubated for 96 hrs by crystal violet staining; conditions: SK-BR-3, 96 h
[24] = test system: HCT-116; experiment: Antiproliferative activity against human HCT-116 cells assessed as cell growth inhibition incubated for 96 hrs by crystal violet staining; conditions: HCT-116, 96 h
[25] = test system: SK-N-AS; experiment: Antiproliferative activity against human SK-N-AS cells assessed as cell growth inhibition incubated for 96 hrs by crystal violet staining
[26] = test system: OVCAR-8; experiment: Antiproliferative activity against human OVCAR-8 cells assessed as cell growth inhibition incubated for 96 hrs by crystal violet staining; conditions: OVCAR-8, 96 h
[27] = test system: NCI-H460; experiment: Antiproliferative activity against human NCI-H460 cells assessed as cell growth inhibition incubated for 96 hrs by crystal violet staining; conditions: NCI-H460, 96 h
[28] = test system: NCI-H1155; experiment: Antiproliferative activity against human NCI-H1155 cells assessed as cell growth inhibition incubated for 96 hrs by crystal violet staining; conditions: NCI-H1155, 96 h
[29] = test system: NCI-H1650; experiment: Antiproliferative activity against human NCI-H1650 cells assessed as cell growth inhibition incubated for 96 hrs by crystal violet staining; conditions: NCI-H1650, 96 h
[30] = Antiproliferative activity against human NCI-H2110 cells assessed as cell growth inhibition incubated for 96 hrs by crystal violet staining; conditions: NCI-H2110, 96 h
[31] = test system: NCI-H2228; experiment: Antiproliferative activity against human NCI-H2228 cells assessed as cell growth inhibition incubated for 96 hrs by crystal violet staining; conditions: NCI-H2228, 96 h
[32] = Antiproliferative activity against human HeLa-MaTu-ADR cells assessed as cell growth inhibition incubated for 96 hrs by crystal violet staining
[33] = test system: RKO; experiment: Antiproliferative activity against human TP53 wildtype RKO cells assessed as cell growth inhibition incubated for 96 hrs by crystal violet staining
[34] = test system: HCT-116; experiment: Antiproliferative activity against human TP53 mutant HCT-116 cells assessed as cell growth inhibition incubated for 96 hrs by crystal violet staining; conditions: HCT-116, 96 h

COc1cc(S(C)(=O)=O)ccc1Nc1nc2ccc(-c3ccc(NC(=O)[C@H](C)c4ccc(F)cc4)cc3)cn2n1 [BAY-1161909]
IC50 [1]: 3000 nM
IC50 [2]: 89 nM
IC50 [3]: 86 nM
IC50 [4]: 87 nM
IC50 [5]: 570 nM
IC50 [6]: 110 nM
IC50 [7]: 240 nM
IC50 [8]: 130 nM
IC50 [9]: 450 nM
IC50 [10]: 150 nM
IC50 [11]: 88 nM
clearance [12]: 11.5 mL/min/kg
Tmax [13]: 4 h
bioavailability [14]: 49%
MED [15]: >=40%
Cmax [16]: 120 ng/mL
bioavailability [17]: 59%
IC50 [18]: 270 nM
IC50 [19]: 130 nM
IC50 [20]: 1800 nM
IC50 [21]: 110 nM
IC50 [22]: 110 nM
IC50 [23]: > 3000 nM
IC50 [24]: 56 nM
IC50 [25]: 97 nM
IC50 [26]: 190 nM
IC50 [27]: 110 nM
IC50 [28]: 1400 nM
IC50 [29]: 130 nM
IC50 [30]: 280 nM
IC50 [31]: > 3000 nM
IC50 [32]: 180 nM
IC50 [33]: 39 nM
IC50 [34]: 59 nM
